Columns and labels:
CHO-AA8 [1] = experiment: Inhibition of growth under aerobic conditions in AA8 cells; type: functional, cell-based; conditions: Cricetulus griseus
How it was run: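 Growth-inhibition microassay: AA8 cells, 200 per well, were grown 24 h, then exposed aerobically to drug in RMEM with 5% fetal bovine serum for 18 h and washed three times. After a further 78 h they were stained with methylene blue. IC₅₀ = concentration giving 50% growth inhibition relative to controls; means ± SEM, values without SEM from a single determination.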

[2] = Potency in clonogenic assay, defined by hypersensitivity factor calculated for UV4 cells versus AA8 cells [IC50(AA8)/IC50(UV4)]; type: functional, Cricetulus griseus
[3] = Potency in clonogenic assay defined by Hypersensitivity factor calculated for AA8 cells versus EMT6 cells [IC50(AA8)/IC50 (EMT6)]; type: functional
How it was run: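 Aerobic growth-inhibition microassay run in parallel on AA8 (200/well), UV4 (300/well) and murine mammary EMT6 (75/well) cells. After 24 h growth, cells were given 18 h drug exposure in RMEM/5% FBS, washed, grown a further 78 h, and stained with methylene blue. The hypersensitivity factor is IC₅₀(AA8)/IC₅₀(named line), reported as intraexperiment means ± SEM.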

UV4 = experiment: Compound was tested for the concentration required to reduce cell survival under hypoxic conditions, using the cell line UV4 in the clonogenic assay.; type: functional, Cricetulus griseus
How it was run: (§1)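 Clonogenic assay on early-plateau Chinese hamster cells, grown in spinner flasks (AA8 to 10⁶/mL, UV4 to 6 × 10⁵/mL) and resuspended in fresh medium. Stirred 10 mL suspensions at 10⁶/mL were exposed to drug for 1 h under continuous 5% CO₂ in N₂; cells and drug solutions were pre-equilibrated under gas for 1 h. C₁₀ = concentration (µM) giving 10% survival relative to controls.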

[4] = The ratio of C10 values in air and N2 using AA8 cell line.; type: functional, CHO-AA8
How it was run: (§2)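 Stirred early-plateau suspensions (10⁶/mL) of AA8 or UV4 cells were exposed to drug for 1 h under continuous gassing with 5% CO₂ in air or in N₂, after 1 h pre-equilibration, and then plated for clonogenic survival. C₁₀ (10% survival) was found for each gas phase and the ratio C₁₀(air)/C₁₀(N₂) reported.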

[5] = The ratio of C10 values in air and N2 using UV4 cell line.; type: functional; how it was run: as §2
CHO-AA8 [6] = experiment: Compound was tested for the concentration required to reduce cell survival under hypoxic conditions, using the cell line AA8 in the clonogenic assay.; type: functional, Cricetulus griseus; how it was run: as §1
CHO-AA8 [7] = experiment: Inhibitory activity against AA8 cell growth in aerobic condition after 4 hr of exposure; type: functional, cell-based; conditions: Cricetulus griseus, CHO-AA8, 4 h

O=C(NCC(O)CO)c1cc([N+](=O)[O-])c(N(CCCl)CCCl)cc1[N+](=O)[O-] (stereo unspecified)
IC50 (CHO-AA8 [1]): 81 µM | Hypersensitivity factor [2]: 12 | Hypersensitivity factor [3]: 3.5

CN(C)CCNC(=O)c1cc([N+](=O)[O-])cc([N+](=O)[O-])c1N(CCCl)CCCl
IC50 (CHO-AA8 [1]): 150 µM | C10 (UV4): 1100 µM | Hypersensitivity factor [2]: 13 | Ratio [4]: >2.35 | Ratio [5]: 68 | Hypersensitivity factor [3]: 2.5

O=C(NCC(O)CO)c1cc([N+](=O)[O-])c([N+](=O)[O-])cc1N(CCCl)CCCl (stereo unspecified)
IC50 (CHO-AA8 [1]): 73 µM | Hypersensitivity factor [2]: 1.5 | Hypersensitivity factor [3]: 1.9

O=C(NCC(O)CO)c1c([N+](=O)[O-])ccc(N(CCCl)CCCl)c1[N+](=O)[O-] (stereo unspecified)
IC50 (CHO-AA8 [1]): 652 µM | Hypersensitivity factor [2]: 2.7 | Hypersensitivity factor [3]: 1.7

NC(=O)c1cc([N+](=O)[O-])c(N(CCCl)CCCl)cc1[N+](=O)[O-]
IC50 (CHO-AA8 [1]): 11 µM | Hypersensitivity factor [2]: 2.8 | Hypersensitivity factor [3]: 1.9

O=C(NCC(O)CO)c1ccc(N(CCCl)CCCl)c([N+](=O)[O-])c1[N+](=O)[O-] (stereo unspecified)
IC50 (CHO-AA8 [1]): 108 µM | Hypersensitivity factor [2]: 2.3 | Hypersensitivity factor [3]: 3

O=C(NCC(O)CO)c1cc(N(CCCl)CCCl)c([N+](=O)[O-])cc1[N+](=O)[O-] (stereo unspecified)
C10 (UV4): 3600 µM | Hypersensitivity factor [2]: 3.4 | Ratio [5]: 8.6 | Hypersensitivity factor [3]: 2.3

CN(C)CCNC(=O)c1ccc(N(CCCl)CCCl)c([N+](=O)[O-])c1[N+](=O)[O-]
C10 (CHO-AA8 [6]): 140 µM | IC50 (CHO-AA8 [1]): 13 µM | C10 (UV4): 160 µM | Hypersensitivity factor [2]: 1 | Ratio [4]: 0.82 | Ratio [5]: 4 | Hypersensitivity factor [3]: 1.2

NC(=O)c1ccc(N(CCCl)CCCl)c([N+](=O)[O-])c1[N+](=O)[O-]
IC50 (CHO-AA8 [1]): 20 µM | Hypersensitivity factor [2]: 1 | Hypersensitivity factor [3]: 3.1

CN(C)CCNC(=O)c1c([N+](=O)[O-])ccc(N(CCCl)CCCl)c1[N+](=O)[O-]
C10 (CHO-AA8 [6]): 2200 µM | IC50 (CHO-AA8 [1]): 426 µM | C10 (UV4): 2200 µM | Hypersensitivity factor [2]: 2.7 | Ratio [4]: 2.2 | Ratio [5]: 116 | Hypersensitivity factor [3]: 3

O=C(NCC(O)CO)c1cc([N+](=O)[O-])c(N(CCCl)CCCl)c([N+](=O)[O-])c1 (stereo unspecified)
IC50 (CHO-AA8 [1]): 320 µM | Hypersensitivity factor [2]: 0.9 | Hypersensitivity factor [3]: 2.3

CN(C)CCNC(=O)c1cc([N+](=O)[O-])c([N+](=O)[O-])cc1N(CCCl)CCCl
C10 (CHO-AA8 [6]): 44 µM | IC50 (CHO-AA8 [1]): 4 µM | C10 (UV4): 18 µM | Hypersensitivity factor [2]: 1.4 | Ratio [4]: 0.098 | Ratio [5]: 1.8 | Hypersensitivity factor [3]: 3

O=C(NCC(O)CO)c1cc([N+](=O)[O-])cc([N+](=O)[O-])c1N(CCCl)CCCl (stereo unspecified)
IC50 (CHO-AA8 [1]): 500 µM | Hypersensitivity factor [2]: 4.9 | Hypersensitivity factor [3]: 1.8

NC(=O)c1cc(N(CCCl)CCCl)c([N+](=O)[O-])cc1[N+](=O)[O-]
C10 (UV4): 3400 µM | Hypersensitivity factor [2]: 6.4 | Ratio [5]: 42 | Hypersensitivity factor [3]: 1.1

CN(C)CCNC(=O)c1cc([N+](=O)[O-])c(N(CCCl)CCCl)cc1[N+](=O)[O-]
C10 (CHO-AA8 [6]): 120 µM | IC50 (CHO-AA8 [1]): 12 µM | C10 (UV4): 12 µM | Hypersensitivity factor [2]: 13 | Ratio [4]: 3.2 | Ratio [5]: 7.5 | Hypersensitivity factor [3]: 5.8

NC(=O)c1cc([N+](=O)[O-])c(N(CCCl)CCCl)c([N+](=O)[O-])c1
IC50 (CHO-AA8 [1]): 97 µM | Hypersensitivity factor [2]: 1.5 | Hypersensitivity factor [3]: 1.3

CN(C)CCNC(=O)c1cc([N+](=O)[O-])c(N(CCCl)CCCl)c([N+](=O)[O-])c1
C10 (CHO-AA8 [6]): 270 µM | IC50 (CHO-AA8 [1]): 62 µM | C10 (UV4): 250 µM | Hypersensitivity factor [2]: 1.8 | Ratio [4]: 0.96 | Ratio [5]: 1.04 | Hypersensitivity factor [3]: 2.1

NC(=O)c1c([N+](=O)[O-])ccc(N(CCCl)CCCl)c1[N+](=O)[O-]
IC50 (CHO-AA8 [1]): > 244 µM | Hypersensitivity factor [2]: >2.6

CN(C)CCNC(=O)c1cc(N(CCCl)CCCl)c([N+](=O)[O-])cc1[N+](=O)[O-]
C10 (CHO-AA8 [6]): 1300 µM | C10 (UV4): 400 µM | Hypersensitivity factor [2]: 3.1 | Ratio [4]: 3.1 | Ratio [5]: 44 | Hypersensitivity factor [3]: 6.7

NC(=O)c1cc([N+](=O)[O-])c([N+](=O)[O-])cc1N(CCCl)CCCl
IC50 (CHO-AA8 [1]): 1.6 µM | Hypersensitivity factor [2]: 0.88 | Hypersensitivity factor [3]: 0.43

NC(=O)c1cc(N(CCCl)CCCl)c(NO)cc1[N+](=O)[O-]
IC50 (CHO-AA8 [7]): 180 µM

NC(=O)c1cc([N+](=O)[O-])cc([N+](=O)[O-])c1N(CCCl)CCCl
IC50 (CHO-AA8 [1]): 73 µM | Hypersensitivity factor [2]: 4.3 | Hypersensitivity factor [3]: 0.7

Source: ChEMBL document CHEMBL1129351, “Hypoxia-selective antitumor agents. 14. Synthesis and hypoxic cell cytotoxicity of regioisomers of the hypoxia-selective cytotoxin 5-[N,N-bis(2-chloroethyl)amino]-2,4-dinitrobenzamide” (J Med Chem, 1996)
